This is a sample that favours compounds with a hit; in the whole collection about 4.2% have one here.
TAAR1 ag = agonists of human TAAR1; activation, % at 3 µM; Q96RJ0; 0.99% of 360,000 active; CHO RD-HGA16 TAAR1, Fluo-8 calcium fluorescence; vehicle wells 0%, saturating PEA agonist 100%;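 active = activation above the mean activation of all test compounds in the run plus 3 SD, cut at about 38% in these data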
Target sequence (Q96RJ0 whole entry, looked up): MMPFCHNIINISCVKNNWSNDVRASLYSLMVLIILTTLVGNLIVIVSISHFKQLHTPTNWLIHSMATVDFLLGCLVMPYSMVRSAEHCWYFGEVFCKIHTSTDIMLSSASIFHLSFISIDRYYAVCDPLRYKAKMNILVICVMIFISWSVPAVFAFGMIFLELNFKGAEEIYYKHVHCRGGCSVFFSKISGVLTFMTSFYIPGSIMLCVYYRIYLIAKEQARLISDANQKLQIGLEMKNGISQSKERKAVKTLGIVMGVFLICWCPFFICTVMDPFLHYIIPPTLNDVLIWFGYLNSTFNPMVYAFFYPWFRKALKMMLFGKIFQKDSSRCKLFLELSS
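System: CHO RD-HGA16 cells carrying human TAAR1 plus Gα16; Incubation: 17-24 h seeding, 75 min 37 °C dye, 30 min RT; Measured by: Fluo-8 fluorescence, 5 s baseline then 140 s kinetic read; Control set: DMSO and PEA EC100; Replication: single well for each compound.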
OX1R antag-1 = blocks the human orexin 1 receptor; O43613; OX1R-expressing cells, FRET antagonist read-out; inhibition, % at 6.6 µM; 1.8% of 330,000 active; AID 485270; in the data active = inhibition mostly above about 38%, no sharp cut-off; inactive = mostly below about 40%;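 also: 0% = agonist challenge alone and 100% = reference antagonist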
TAAR1 antag = antagonists of human TAAR1. Q96RJ0. CHO RD-HGA16 TAAR1, Fluo-8 calcium fluorescence, antagonist. 1.5% of 360,000 active. inhibition, % at 3 µM. AID 624466;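 active = inhibition above a per-plate cutoff, the mean inhibition of test compounds on that plate plus 3 SD, cut at about 49% in these data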;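 also: 0% = DMSO plus EC80 beta-PEA response and 100% = DMSO alone without agonist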
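System: CHO RD-HGA16 cells bearing hTAAR1. Reagent: EC80 β-phenethylamine stimulus. Schedule: seeding 17-24 h prior, 75-min 37 °C, 30-min RT dye loading. Signal: Fluo-8 intracellular calcium dye fluorescence, real-time kinetic reads. Read-out: % inhibition from peak post-agonist over basal fluorescence ratio. Benchmarks: vehicle wells and EC80 agonist wells. Replicates: n of 1.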
CHO parental Ca = counter-screen: ATP calcium response change in parental CHO cells. inhibition, % at 5.6 µM. AID 463079. parental CHO-K1, ATP-induced calcium, Fluo-8 fluorescence. 0.63% of 330,000 active;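 active = inhibition above that plate's mean sample inhibition plus 3 SD, cut at about 26% in these data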;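 also: 0% = ATP-challenged DMSO wells and 100% = DMSO wells without ATP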
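Material: Parental CHO cells | Reagent: ATP | Compound dosing: Single nominal dose of 5.6 µM per compound | Detection: Intracellular calcium via Fluo-8 no-wash fluorescent dye | Read-out: % inhibition of ATP-induced calcium mobilization | Benchmarks: Low control ATP plus DMSO, high control DMSO only | Replicates: Singlicate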
GalR3 antag = antagonists of human GalR3; O60755; HEK293 GalR3-CNG cAMP membrane potential fluorescence; galR3 body fused to GalR1 C-terminus; inhibition, % at 3 µM; 0.44% of 360,000 active;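 active = inhibition above the screen-wide average plus 3 SD, cut at about 13% in these data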;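 also: forskolin and galanin both at EC90 stimulate the cells; cAMP rise reported by CNG channel membrane potential dye signal; 0% = forskolin plus galanin with DMSO and 100% = forskolin alone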
Target sequence (O60755 1-299 limits assumed): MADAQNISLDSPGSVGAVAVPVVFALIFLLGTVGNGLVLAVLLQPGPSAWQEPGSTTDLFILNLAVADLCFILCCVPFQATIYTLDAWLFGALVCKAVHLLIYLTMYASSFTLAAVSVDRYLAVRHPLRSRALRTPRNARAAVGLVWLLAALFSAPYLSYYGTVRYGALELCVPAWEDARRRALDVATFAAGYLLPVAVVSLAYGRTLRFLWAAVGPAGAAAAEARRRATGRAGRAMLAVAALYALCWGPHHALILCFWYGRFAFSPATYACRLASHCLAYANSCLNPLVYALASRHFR
OX1R antag-2 = antagonists of human orexin 1 receptor. O43613. 0.43% of 330,000 active. inhibition, % at 5 µM. CHO/OX1R cells, Fluo-8 calcium fluorescence, orexin A. AID 434989;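 active = inhibition above its plate's threshold, mean inhibition of all tested compounds on the plate plus 3 SD, cut at about 37% in these data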;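 also: 0% = orexin A challenge wells and 100% = SB-334867-A antagonist wells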
TAAR1 ag conf = human TAAR1 agonism, confirmed; 82% of 2,400 active; shares compounds with TAAR1 ag; CHO RD-HGA16 TAAR1, Fluo-8 calcium fluorescence; scaled: DMSO 0%, maximal phenethylamine 100%; activation, % at 3 µM;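 active = activation above a cutoff set at the run's mean compound activation plus 3 SD, cut at about 39% in these data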
Ga16 ag counter = nonselective agonism, TAAR1 counter-screen. shares compounds with TAAR1 ag. CHO-Ga16 parental, Fluo-8 calcium fluorescence; normalized to maximal ATP response, DMSO zero. activation, % at 3 µM. 50% of 2,400 active. AID 651787;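 active = activation above the run cutoff, the mean activation over all tested wells plus 3 SD, cut at about 12% in these data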;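 also: 0% = DMSO wells and 100% = maximal ATP response on the peak over basal ratio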
TAAR1 desensitize = TAAR1 response desensitization, agonist counter-screen. shares compounds with TAAR1 ag. 46% of 2,400 active. AID 651951. CHO RD-HGA16 hTAAR1, Fluo-8 calcium, beta-PEA response inhibition. inhibition, % at 3 µM;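 active = inhibition above the run cutoff, the mean inhibition of all test compounds plus 3 SD, cut at about 49% in these data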;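 also: beta-PEA stimulus applied at its EC80; loss of beta-PEA calcium signal after compound pretreatment read as receptor desensitization; 0% = DMSO with beta-PEA at EC80 and 100% = DMSO alone without agonist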
Ga16 nonsel ant = counter-screen for TAAR1 agonists: nonselective Ga16 antagonists; CHO-Ga16 ATP-induced calcium, Fluo-8 fluorescence; inhibition, % at 3 µM; AID 651952; 39% of 2,400 active; shares compounds with TAAR1 ag;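 active = inhibition above the plate's mean compound inhibition plus 3 SD, computed per plate, cut at about 22% in these data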;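 also: 0% = EC80 ATP with DMSO and 100% = DMSO wells without ATP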
* hit, by the source's call; . = not tested or not shown.

SMILES | TAAR1 ag | OX1R antag-1 | TAAR1 antag | CHO parental Ca | GalR3 antag | OX1R antag-2 | TAAR1 ag conf | Ga16 ag counter | TAAR1 desensitize | Ga16 nonsel ant
CC1CCN(c2ccccc2NC(=O)c2ccc(N3CCOCC3)c([N+](=O)[O-])c2)CC1 | 5 | 4 | 7 | -14 | -5 | -23 | . | . | . | .
C[C@@H](NC(=O)OC(C)(C)C)C(=O)NCC1CCC(C(=O)N[C@@H](Cc2ccccc2)C(=O)O)CC1 (stereo partly drawn) | 9 | -1 | -7 | -2 | -8 | -2 | . | . | . | .
Cc1cc(N/N=C/c2ccccc2)nc(NCc2ccccc2)n1 | 51* | 22 | 28 | -9 | -8 | -14 | 63* | 17* | 39 | 18
CC[C@@H](C(=O)[C@@H](C)[C@@H](O)[C@H](C)CCc1ccc(C)c(O)c1C(=O)O)[C@H]1O[C@](CC)([C@H]2CC[C@](O)(CC)[C@H](C)O2)C[C@@H]1C | 76* | 25 | 67* | 39* | . | 40* | 73* | 65* | 73* | 52*
O=C1C=C(c2ccccc2)C(=O)N1Nc1ccccc1 | 51* | 27 | 16 | 14 | 0 | 26 | 70* | 48* | 43 | 35*
N#CC1=C(N)SC(N)=C(C#N)C1CCc1ccccc1 | 30 | 37 | 37 | 17 | -5 | -3 | . | . | . | .
CCOC(=O)c1nn(-c2ccc(C)c(Cl)c2)c(=O)c(C#N)c1C | 2 | 28 | -4 | -18 | -5 | -36 | . | . | . | .
COc1ccc(C(=O)c2c(C(F)(F)F)oc3c2C(=O)c2ccccc2C3=O)cc1 | . | 49 | . | -29 | . | -26 | . | . | . | .
O=C(NCCc1ccccc1Cl)[C@@H]1CCCN1C(=O)[C@@H](NC(=O)N1CCOCC1)C1CCCCC1 | 57* | . | 35 | . | -6 | . | 74* | 2 | 80* | 6
C/C(=N\NC(=O)c1nnn(-c2nonc2N)c1-c1ccccc1)c1ccco1 | 106* | . | -19 | . | -2 | . | 120* | 87* | 27 | 1
COc1cscc1C(N)=O | 1 | 22 | -17 | -19 | -6 | -2 | . | . | . | .
CC(C)=NNc1nc2c(c(=O)[nH]c(=O)n2C)n1CCc1ccccc1 | 47* | 14 | -13 | -7 | 0 | -19 | 37 | 2 | 3 | 18
O=C(Nc1ccccc1Cl)C1CCCN(S(=O)(=O)c2cccc3cccnc23)C1 (stereo not drawn) | 7 | 42 | 24 | -25 | -7 | -26 | . | . | . | .
CCC(CC)c1nnc(NC(=O)c2ccc([N+](=O)[O-])cc2)s1 | 4 | 12 | 11 | 0 | -9 | -20 | . | . | . | .
O=C(Nc1ccccc1F)N1CCc2ccccc2C1 | 50* | . | -18 | . | -3 | . | 40* | 1 | 11 | 7
O=C1c2cc(O)cc(O)c2C(=O)c2c1cc(O)c([C@@H](CO)CCO)c2O | 1 | 15 | -13 | -1 | 2 | 1 | . | . | . | .
O=C(NCC(c1ccco1)N1CCc2ccccc2C1)C(=O)Nc1ccccc1F (stereo not drawn) | 46* | 43 | 16 | 7 | -6 | -16 | 48* | 2 | 16 | 18
O=C(NNC(=S)NC(=O)C12CC3CC(CC(C3)C1)C2)c1ccncc1 | 155* | -4 | 93* | 29 | 2 | 44 | 122* | 103* | 72* | 55*
COc1ccc(N2C(=O)CN(Cc3ccc(OC)c(OC)c3)C2=S)cc1 | 154* | 19 | 31 | -3 | -6 | -20 | 13 | 3 | 3 | 7
C[C@H]1CN[C@@H](CCO)/C1=C\c1ccccc1 | 43* | . | -2 | . | -5 | . | 53* | 1 | 29 | 10
OCCN1CCN(c2ncnc3c2ncn3[C@H]2CN(Cc3ccc(-c4ccccc4)cc3)C[C@@H](CO)O2)CC1 | 5 | . | 4 | . | -4 | . | . | . | . | .
Cc1ccc(C(=O)N2CCN(S(=O)(=O)c3ccc(C)cc3)CC2)cc1 | 1 | 11 | 1 | -13 | -2 | -10 | . | . | . | .
CC(C)N1CCN(c2ccncc2S(=O)(=O)N2CCN(C)CC2)CC1 | 0 | . | 5 | . | -6 | . | . | . | . | .
CC(=O)Nc1sc(/C(C#N)=C/c2ccc(Cl)c(Cl)c2)nc1-c1ccc(C)cc1 | 68* | . | 81* | . | -3 | . | 42* | 56* | 76* | 67*
C=CCN1N=C(c2ccc(Cl)s2)CSC1=O | 4 | 21 | -9 | 0 | -2 | -19 | . | . | . | .
SMILES | TAAR1 ag | OX1R antag-1 | TAAR1 antag | CHO parental Ca | GalR3 antag | OX1R antag-2 | TAAR1 ag conf | Ga16 ag counter | TAAR1 desensitize | Ga16 nonsel ant
O=C(CCC(=O)Nc1ccc(Br)cc1)N/N=C/c1ccc(F)cc1 | 18 | -6 | 5 | -8 | -1 | -16 | . | . | . | .
O=C(COC(=O)CNC(=O)c1cccc(F)c1)NCCC1=CCCCC1 | 3 | 12 | -14 | -21 | -5 | -29 | . | . | . | .
O=c1ccn(C2CCCO2)c(=O)[nH]1 (stereo not drawn) | 2 | . | -9 | . | -1 | . | . | . | . | .
CC(C)C(N)c1csc(Nc2ccc(C(=O)c3ccccc3)cc2)n1 (stereo not drawn) | 48* | . | -4 | . | -1 | . | 62* | 14* | 20 | 25*
O=C(NCCc1ccccc1)C(=O)NCC1CCCN1S(=O)(=O)c1ccccc1 (stereo not drawn) | 59* | 42* | 76* | -13 | -6 | -4 | 85* | 11 | 80* | 38*
Cc1ccnc(N/C=C(\C#N)c2nc(-c3cccc(Br)c3)cs2)c1 | 124* | -1 | 68* | 20 | -5 | 13 | 77* | 86* | 68* | 63*
CN(C)c1ccc(N=C/C=C2\N(C)c3ccccc3C2(C)C)cc1 | 47* | 44 | 9 | -13 | 0 | -19 | 74* | 14* | 41 | 19
CNC(=S)NNc1nc(N2CCOCC2)nc(N2CCOCC2)n1 | 2 | 22 | -23 | 12 | 3 | -5 | . | . | . | .
CN1OC[C@@H]2CN(C(=S)NCCc3ccccc3)[C@H](c3ccc(-n4ccnc4)cc3)C[C@@H]21 | 47* | . | -8 | . | -7 | . | 49* | 7 | 6 | 10
O=C(NC1CCCCCCC1)C1c2ccccc2C(=O)N1Cc1cccs1 (stereo not drawn) | 0 | 27 | -2 | -14 | -7 | -27 | . | . | . | .
CCCC(=O)Nc1nnc(S(=O)(=O)N2CCCC2)s1 | 2 | 5 | -12 | -6 | 0 | -2 | . | . | . | .

Source: PubChem BioAssay (The Scripps Research Institute Molecular Screening Center)
